Measured values as given in ChEMBL document CHEMBL1137650, “An OXA-66/OXA-51-like carbapenemase and possibly an efflux pump are associated with resistance to imipenem in Acinetobacter baumannii” (2007).
Values after ≈ are worked out from the molar mass of the structure shown.

Key:
[1] = tested on: Acinetobacter baumannii; assay: Antibacterial activity against imipenem-resistant Acinetobacter baumannii abh13 by broth dilution method; assay type: functional
Outline: (§1)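 Clinical isolates were collected at three Taiwan hospitals (1993–2003) and grown in tryptic soy broth at 37°C for 18 h. MIC by broth dilution following CLSI recommendations.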

[2] = tested on: Acinetobacter baumannii; assay: Antibacterial activity against imipenem-resistant Acinetobacter baumannii ISAB ab1254(r) by broth dilution method in presence of 2 ug/ml efflux pump inhibitor carbonyl cyanide m-chlorophenyl-hydrazone; assay type: functional
[3] = tested on: Acinetobacter baumannii; assay: Antibacterial activity against imipenem-resistant Acinetobacter baumannii ISAB ab8(r) by broth dilution method in presence of 2 ug/ml efflux pump inhibitor carbonyl cyanide m-chlorophenyl-hydrazone; assay type: functional
[4] = tested on: Acinetobacter baumannii; assay: Antibacterial activity against imipenem-resistant Acinetobacter baumannii abh29 by broth dilution method; assay type: functional; outline: as §1
[5] = tested on: Acinetobacter baumannii; assay: Antibacterial activity against imipenem-intermediate Acinetobacter baumannii ab1297 by broth dilution method; assay type: functional
Outline: (§2)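 Clinical A. baumannii isolates collected at three Taiwanese hospitals, routinely grown in tryptic soy broth at 37°C for 18 h. MICs (μg ml⁻¹) were determined by broth dilution following CLSI recommendations, or by Etest strips following the manufacturer's instructions.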

[6] = tested on: Acinetobacter baumannii; assay: Antibacterial activity against imipenem-susceptible Acinetobacter baumannii ab1316 by broth dilution method; assay type: functional; outline: as §2
[7] = tested on: Acinetobacter baumannii; assay: Antibacterial activity against imipenem-resistant Acinetobacter baumannii abh20 by broth dilution method; assay type: functional; outline: as §1
[8] = tested on: Acinetobacter baumannii; assay: Antibacterial activity against imipenem-susceptible Acinetobacter baumannii ab1308 by broth dilution method; assay type: functional; outline: as §2
[9] = tested on: Acinetobacter baumannii; assay: Antibacterial activity against imipenem-resistant Acinetobacter baumannii abh37 by broth dilution method; assay type: functional; outline: as §1
[10] = tested on: Acinetobacter baumannii; assay: Antibacterial activity against imipenem-susceptible Acinetobacter baumannii ab4 by broth dilution method; assay type: functional; outline: as §1
[11] = tested on: Acinetobacter baumannii; assay: Antibacterial activity against imipenem-resistant Acinetobacter baumannii abh18 by broth dilution method; assay type: functional; outline: as §1
[12] = tested on: Acinetobacter baumannii; assay: Antibacterial activity against imipenem-resistant Acinetobacter baumannii abh39 by broth dilution method; assay type: functional; outline: as §1
[13] = tested on: Acinetobacter baumannii; assay: Antibacterial activity against imipenem-resistant Acinetobacter baumannii abh11 by broth dilution method; assay type: functional; outline: as §1
[14] = tested on: Acinetobacter baumannii; assay: Antibacterial activity against imipenem-resistant Acinetobacter baumannii abh17 by broth dilution method; assay type: functional; outline: as §1
[15] = tested on: Acinetobacter baumannii; assay: Antibacterial activity against imipenem-resistant Acinetobacter baumannii abh36 by broth dilution method; assay type: functional; outline: as §1
[16] = tested on: Acinetobacter baumannii; assay: Antibacterial activity against imipenem-resistant Acinetobacter baumannii abh14 by broth dilution method; assay type: functional; outline: as §1
[17] = tested on: Acinetobacter baumannii; assay: Antibacterial activity against imipenem-resistant Acinetobacter baumannii ISAB ab8(r) by broth dilution method; assay type: functional
[18] = tested on: Acinetobacter baumannii; assay: Antibacterial activity against imipenem-susceptible Acinetobacter baumannii ab3 by broth dilution method; assay type: functional; outline: as §1
[19] = tested on: Acinetobacter baumannii; assay: Antibacterial activity against imipenem-resistant Acinetobacter baumannii ISAB ab1254(r) by broth dilution method; assay type: functional
[20] = tested on: Acinetobacter baumannii; assay: Antibacterial activity against imipenem-susceptible Acinetobacter baumannii ab20 by broth dilution method; assay type: functional; outline: as §1
[21] = tested on: Acinetobacter baumannii; assay: Ratio of MIC for Acinetobacter baumannii ISAB ab8(r) to MIC for Acinetobacter baumannii ISAB ab8(r) in presence of 2 ug/ml efflux pump inhibitor carbonyl cyanide m-chlorophenyl-hydrazone; assay type: functional
[22] = tested on: Acinetobacter baumannii; assay: Antibacterial activity against imipenem-susceptible Acinetobacter baumannii ab1254 by broth dilution method; assay type: functional; outline: as §1
[23] = tested on: Acinetobacter baumannii; assay: Antibacterial activity against imipenem-resistant Acinetobacter baumannii ab1265 by broth dilution method; assay type: functional; outline: as §1
[24] = tested on: Acinetobacter baumannii; assay: Antibacterial activity against imipenem-susceptible Acinetobacter baumannii ab8 by broth dilution method; assay type: functional; outline: as §1
[25] = tested on: Acinetobacter baumannii; assay: Antibacterial activity against imipenem-susceptible Acinetobacter baumannii ab12 by broth dilution method; assay type: functional; outline: as §1
[26] = tested on: Acinetobacter baumannii; assay: Antibacterial activity against imipenem-resistant Acinetobacter baumannii abh26 by broth dilution method; assay type: functional; outline: as §1
[27] = tested on: Acinetobacter baumannii; assay: Antibacterial activity against imipenem-resistant Acinetobacter baumannii ab1266 by broth dilution method; assay type: functional; outline: as §1
[28] = tested on: Acinetobacter baumannii; assay: Ratio of MIC for Acinetobacter baumannii ISAB ab1254(r) to MIC for Acinetobacter baumannii ISAB […] in presence of 2 ug/ml efflux pump inhibitor carbonyl cyanide m-chlorophenyl-hydrazone; assay type: functional
[29] = tested on: Acinetobacter baumannii; assay: Antibacterial activity against imipenem-resistant Acinetobacter baumannii abh9 by broth dilution method; assay type: functional; outline: as §1
[30] = tested on: Acinetobacter baumannii; assay: Antibacterial activity against imipenem-susceptible Acinetobacter baumannii ATCC 19606 by broth dilution method; assay type: functional; conditions: ATCC 19606 = CIP 70.34 = JCM 6841
[31] = tested on: Acinetobacter baumannii; assay: Ratio of MIC for Acinetobacter baumannii ISAB ab8(r) to MIC for Acinetobacter baumannii ISAB ab8(r) in presence of […] ug/ml efflux pump inhibitor carbonyl cyanide m-chlorophenyl-hydrazone; assay type: functional
[32] = tested on: Acinetobacter baumannii; assay: Antibacterial activity against imipenem-resistant Acinetobacter baumannii ISAB ab1254(r) by broth dilution method in presence of 24 ug/ml efflux pump inhibitor carbonyl cyanide m-chlorophenyl-hydrazone; assay type: functional
[33] = tested on: Escherichia coli; assay: Antibacterial activity against Escherichia coli TOP10 expressing imipenem-resistant Acinetobacter baumannii ab1266 blaoxa-66 gene by Etest; assay type: functional
Outline: (§3)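 E. coli TOP10 carrying empty pBAD/Myc-His or pBAD/Myc-His with blaOXA-66 cloned from the named strain, grown at 37°C in LB with 50 μg/ml ampicillin to OD600 0.5. Plated on Mueller-Hinton agar with 50 μg/ml ampicillin and 0.002% arabinose for induction. Imipenem MIC read by Etest.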

[34] = tested on: Acinetobacter baumannii; assay: Ratio of MIC for Acinetobacter baumannii ISAB ab8(r) to MIC for Acinetobacter baumannii ISAB ab1254(r) in presence of […] ug/ml efflux pump inhibitor carbonyl cyanide m-chlorophenyl-hydrazone; assay type: functional
[35] = tested on: Acinetobacter baumannii; assay: microbe, parasite or virus in culture; conditions: ISAB ab8(r)
[36] = tested on: Escherichia coli; assay: Antibacterial activity against Escherichia coli TOP10 by Etest; assay type: functional; outline: as §3
[37] = tested on: Escherichia coli; assay: Antibacterial activity against Escherichia coli TOP10 expressing imipenem-susceptible Acinetobacter baumannii ab1254 blaoxa-66 gene by Etest; assay type: functional; outline: as §3

Structure (SMILES)	MIC [1]	MIC [4]	MIC [5]	MIC [6]	MIC [7]	MIC [8]	MIC [9]	MIC [10]	MIC [11]	MIC [12]	MIC [13]	MIC [14]	MIC [15]	MIC [16]	MIC [18]	MIC [20]	MIC [22]	MIC [23]	MIC [24]	MIC [25]	other results
C[C@@H](O)[C@H]1C(=O)N2C(C(=O)O)=C(S[C@@H]3CN[C@H](C(=O)N(C)C)C3)[C@H](C)[C@H]12 [MEROPENEM]	> 32 µg/mL	> 32 µg/mL	32 µg/mL (≈ 83.4 µM)	1.5 µg/mL (≈ 3.91 µM)	32 µg/mL (≈ 83.4 µM)	0.75 µg/mL (≈ 1.96 µM)	32 µg/mL (≈ 83.4 µM)	0.5 µg/mL (≈ 1.3 µM)	32 µg/mL (≈ 83.4 µM)	32 µg/mL (≈ 83.4 µM)	> 32 µg/mL	16 µg/mL (≈ 41.7 µM)	> 32 µg/mL	> 32 µg/mL	0.38 µg/mL (≈ 0.991 µM)	0.75 µg/mL (≈ 1.96 µM)	0.75 µg/mL (≈ 1.96 µM)	> 32 µg/mL	0.5 µg/mL (≈ 1.3 µM)	0.5 µg/mL (≈ 1.3 µM)	MIC [2]: 3 µg/mL; MIC [3]: 4 µg/mL; MIC [17]: 8 µg/mL (≈ 20.9 µM); MIC [19]: 6 µg/mL (≈ 15.6 µM); fold change (FC) [21]: 2; MIC [26]: 32 µg/mL (≈ 83.4 µM); MIC [27]: > 32 µg/mL; fold change (FC) [28]: 2; MIC [29]: > 32 µg/mL
CO/N=C(\C(=O)N[C@@H]1C(=O)N2C(C(=O)O)=C(COC(C)=O)CS[C@H]12)c1csc(N)n1 [CEFOTAXIME]	> 256 µg/mL	> 256 µg/mL	> 256 µg/mL	> 256 µg/mL	> 256 µg/mL	> 256 µg/mL	> 256 µg/mL	> 256 µg/mL	> 256 µg/mL	> 256 µg/mL	> 256 µg/mL	> 256 µg/mL	> 256 µg/mL	> 256 µg/mL	> 256 µg/mL	> 256 µg/mL	> 256 µg/mL	> 256 µg/mL	> 256 µg/mL	> 256 µg/mL	MIC [30]: 16 µg/mL (≈ 35.1 µM); MIC [26]: > 256 µg/mL; MIC [27]: > 256 µg/mL; MIC [29]: > 256 µg/mL
O=C(O)c1cn(C2CC2)c2cc(N3CCNCC3)c(F)cc2c1=O [CIPROFLOXACIN]	> 32 µg/mL	> 32 µg/mL	> 32 µg/mL	> 32 µg/mL	> 32 µg/mL	> 32 µg/mL	> 32 µg/mL	0.25 µg/mL (≈ 0.754 µM)	> 32 µg/mL	> 32 µg/mL	> 32 µg/mL	> 32 µg/mL	> 32 µg/mL	> 32 µg/mL	0.125 µg/mL (≈ 0.377 µM)	3 µg/mL (≈ 9.05 µM)	> 32 µg/mL	> 32 µg/mL	0.38 µg/mL (≈ 1.15 µM)	0.25 µg/mL (≈ 0.754 µM)	MIC [30]: 0.75 µg/mL (≈ 2.26 µM); MIC [26]: > 32 µg/mL; MIC [27]: > 32 µg/mL; MIC [29]: > 32 µg/mL
C[C@@H](O)[C@H]1C(=O)N2C(C(=O)O)=C(SCCNC=N)C[C@H]12 [IMIPENEM ANHYDROUS]	32 µg/mL (≈ 107 µM)	32 µg/mL (≈ 107 µM)	8 µg/mL (≈ 26.7 µM)	3 µg/mL (≈ 10 µM)	32 µg/mL (≈ 107 µM)	2 µg/mL (≈ 6.68 µM)	32 µg/mL (≈ 107 µM)	1 µg/mL (≈ 3.34 µM)	32 µg/mL (≈ 107 µM)	32 µg/mL (≈ 107 µM)	32 µg/mL (≈ 107 µM)	32 µg/mL (≈ 107 µM)	32 µg/mL (≈ 107 µM)	32 µg/mL (≈ 107 µM)	1 µg/mL (≈ 3.34 µM)	1.5 µg/mL (≈ 5.01 µM)	3 µg/mL (≈ 10 µM)	> 32 µg/mL	1 µg/mL (≈ 3.34 µM)	1 µg/mL (≈ 3.34 µM)	fold change (FC) [31]: 4; MIC [30]: 0.38 µg/mL (≈ 1.27 µM); MIC [32]: 16 µg/mL; MIC [17]: 256 µg/mL (≈ 855 µM); MIC [33]: 1.5 µg/mL (≈ 5.01 µM); MIC [19]: 128 µg/mL (≈ 428 µM); fold change (FC) [34]: 8; MIC [35]: 64 µg/mL (≈ 214 µM); MIC [36]: 0.19 µg/mL (≈ 0.635 µM); MIC [37]: 0.75 µg/mL (≈ 2.51 µM); MIC [26]: 32 µg/mL (≈ 107 µM); MIC [27]: > 32 µg/mL; MIC [29]: 32 µg/mL (≈ 107 µM)
